{
  "source": "ChEMBL document CHEMBL4610036",
  "about": "“Discovery of small molecule antagonists of chemokine receptor CXCR6 that arrest tumor growth in SK-HEP-1 mouse xenografts as a model of hepatocellular carcinoma” (Bioorg Med Chem Lett, 2020)",
  "key": {"[1]": {"test": "Toxicity in NOD/SCID mouse xenografted with human SKHEP1 cells assessed as animal weight at 30 to 60 mg/kg, po administered on day 4 to day 30 post-tumor cell inoculation", "format": "organism-based, SK-HEP1", "conditions": "in vivo"}, "[2]": {"test": "Half life in mouse at 5 mg/kg, iv", "format": "ADME, organism-based", "conditions": "in vivo"}, "[3]": {"test": "Stability in human plasma", "format": "ADME, cell-free"}, "[4]": {"test": "Half life in mouse at 10 mg/kg, po", "format": "ADME, organism-based", "conditions": "in vivo", "procedure,_shortened": "(§1)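 Mice dosed orally by gavage, dose volume set by morning body weight. Serial blood samples (~30 μl) from submandibular or saphenous vein into K2EDTA. Plasma separated by centrifugation at 3000 g, stored at −70 °C, analysed by LC/MS/MS.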"}, "[5]": {"target": "T1, C-X-C chemokine receptor type 6 (Homo sapiens, UniProt O00574)", "test": "Antagonist activity at Prolink-tagged human CXCR6 receptor assessed as inhibition of CXCL16-induced beta-arrestin recruitment by DiscoveRx cell based assay relative to control", "design": "concentration or dose not given beside the values", "conditions": "concentration not given here", "procedure,_shortened": "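CXCR6 β-arrestin cells in assay media without G418/hygromycin, 800 cells/well, grown overnight at 37 °C; compounds added acoustically (DMSO ≤0.3%), then 20 nM CXCL16 (final) for 90 min at 37 °C. PathHunter luminescence read. Normalized between CXCL16-alone and no-ligand wells; four-parameter fit with Hill slope fixed at 1; at least two runs on different days, averaged pIC50 ± SD.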"}, "SK-HEP1 [6]": {"tested_on": "SK-HEP1", "test": "Toxicity in human SKHEP1 cells assessed as effect on cell viability after 72 hrs", "format": "cell-based", "conditions": "sk-hep1, 72 h"}, "[7]": {"test": "Volume of distribution at steady state in mouse at 5 mg/kg, iv", "format": "ADME, organism-based", "conditions": "in vivo, read-out: Vdss"}, "[8]": {"test": "Cmax in mouse at 10 mg/kg, po", "format": "ADME, organism-based", "design": "dose 10 mg/kg, route oral", "conditions": "in vivo", "procedure,_shortened": "as §1"}, "[9]": {"test": "AUC in mouse at 10 mg/kg, po", "format": "ADME, organism-based", "conditions": "in vivo", "procedure,_shortened": "as §1"}, "[10]": {"target": "T1, C-X-C chemokine receptor type 6", "test": "Inhibition of CXCR6-mediated cell invasion in human SKHEP1 cells after 72 hrs by transwell assay", "format": "cell-based", "conditions": "SK-HEP1", "procedure,_shortened": "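SK-HEP-1 cells, 100k/well in 0.2% FBS, seeded in upper chamber of a chemotaxis plate coated with matrigel (250 μg/ml). CXCL16 (0.6 μg/ml) in lower chamber; compound in both chambers. Kept at 37 °C, 5% CO2 and imaged hourly in IncuCyte. Migration quantified as confluence from phase-contrast images.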"}, "SK-HEP1 [11]": {"tested_on": "SK-HEP1", "test": "Antitumor activity against human SKHEP1 cells xenografted in NOD/SCID mouse assessed as tumor weight at 60 mg/kg, po administered on day 4 to day 30 post-tumor cell inoculation (reference value: 151 +/- 66 mg)", "format": "functional"}, "[12]": {"test": "Drug metabolism in human liver microsomes incubated up to 1 hr", "format": "ADME, Microsome", "conditions": "read-out: Drug metabolism", "procedure,_shortened": "(§2)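 Liver microsomes (1.0 mg/mL) preincubated with compound (1 μM final) for 10 min at 37 °C. Reaction started with NADPH-generating system (NADP+, glucose-6-phosphate, G6PDH, MgCl2) in 100 mM potassium phosphate, pH 7.4. Sampled at 0, 5, 15, 30 and 60 min; percent remaining at 1 hr reported.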"}, "[13]": {"tested_on": "CXCR6 receptor (Prolink-tagged, human)", "test": "Safety index, ratio of LC50 for toxicity in human liver microsomes to IC50 for Prolink-tagged human CXCR6 receptor", "conditions": "read-out: Ratio LC50/IC50"}, "[14]": {"test": "Toxicity in NOD/SCID mouse xenografted with human SKHEP1 cells assessed as effect on behavior phenotypes at 30 to 60 mg/kg, po administered on day 4 to day 30 post-tumor cell inoculation", "format": "organism-based, SK-HEP1", "conditions": "in vivo"}, "[15]": {"target": "T2, C-X-C chemokine receptor type 6 (Mus musculus, UniProt Q9EQ16)", "T2 sequence (Q9EQ16 whole entry)": "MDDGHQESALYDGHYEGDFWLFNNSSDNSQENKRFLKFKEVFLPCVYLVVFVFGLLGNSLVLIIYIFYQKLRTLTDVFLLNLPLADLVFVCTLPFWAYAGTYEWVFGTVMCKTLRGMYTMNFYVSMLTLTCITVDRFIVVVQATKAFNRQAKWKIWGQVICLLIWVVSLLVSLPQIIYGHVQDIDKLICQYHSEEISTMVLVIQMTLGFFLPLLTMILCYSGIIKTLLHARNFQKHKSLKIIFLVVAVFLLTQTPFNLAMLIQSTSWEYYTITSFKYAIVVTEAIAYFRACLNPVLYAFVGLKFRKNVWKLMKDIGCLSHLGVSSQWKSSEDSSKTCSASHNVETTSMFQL", "test": "Antagonist activity at mouse CXCR6 by DiscoveRx cell based beta-arrestin assay"}, "[16]": {"test": "Toxicity in NOD/SCID mouse xenografted with human SKHEP1 cells assessed as animal death at 30 to 60 mg/kg, po administered on day 4 to day 30 post-tumor cell inoculation", "format": "organism-based, SK-HEP1", "conditions": "in vivo"}, "[17]": {"test": "Drug metabolism in mouse liver microsomes incubated up to 1 hr", "format": "ADME, Microsome", "conditions": "read-out: Drug metabolism", "procedure,_shortened": "as §2"}, "[18]": {"test": "Stability in mouse plasma", "format": "ADME, cell-free"}, "[19]": {"test": "Toxicity in human liver microsomes", "design": "species or system Microsome"}, "[20]": {"test": "Clearance in mouse at 5 mg/kg, iv", "format": "ADME, organism-based", "conditions": "in vivo"}, "[21]": {"target": "T1, C-X-C chemokine receptor type 6", "test": "Antagonist activity at Prolink-tagged human CXCR6 receptor assessed as inhibition of CXCL16-induced beta-arrestin recruitment by DiscoveRx cell based assay"}, "[22]": {"test": "Ratio of solubility of compound in aqueous buffer at pH 5 to 7.4 to IC50 for Prolink-tagged human CXCR6 receptor by DiscoveRx cell based assay", "format": "physicochemical"}, "[23]": {"target": "T1, C-X-C chemokine receptor type 6", "test": "Antagonist activity at Prolink-tagged human CXCR6 receptor assessed as inhibition of forskolin-induced cAMP accumulation by DiscoveRx cell based assay relative to control", "format": "functional", "design": "concentration or dose not given beside the values", "conditions": "concentration not given here", "procedure,_shortened": "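CXCR6 β-arrestin cells in OptiMEM with 2% FBS, 500 cells/well, grown overnight; compounds added, then forskolin with 20 nM CXCL16 (stock concentrations) in HBSS/HEPES/BSA with RO-20-1724, 30 min at room temperature. cAMP read by LANCE Ultra TR-FRET after a further 30 min. Hill slope fixed at 1; at least two runs on different days, averaged pIC50 ± SD.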"}, "SK-HEP1 [24]": {"tested_on": "SK-HEP1", "test": "Antitumor activity against human SKHEP1 cells xenografted in NOD/SCID mouse assessed as inhibition of tumor growth at 30 to 60 mg/kg, po administered on day 4 to day 30 post-tumor cell inoculation", "format": "functional, organism-based"}, "SK-HEP1 [25]": {"tested_on": "SK-HEP1", "test": "Antitumor activity against human SKHEP1 cells xenografted in NOD/SCID mouse assessed as tumor weight at 30 mg/kg, po administered on day 4 to day 30 post-tumor cell inoculation (reference value: 151 +/- 66 mg)", "format": "functional"}},
  "note": "Active and inactive are the calls of the source. No cut-off for these calls is given here.",
  "data": [
    {"smiles": "COc1cc(C(=O)N[C@@H]2C[C@H]3CCC[C@@H](C2)N3Cc2nc3c(C(F)(F)F)cccc3s2)cc(OC)c1OC", "values": [
      {"measurement": "Activity", "setting": "[1]", "value": "Non-Toxic"},
      {"measurement": "half-life", "setting": "[2]", "value": 1.58, "unit": "h"},
      {"measurement": "Stability", "setting": "[3]", "value": "Stable"},
      {"measurement": "half-life", "setting": "[4]", "value": 2.82, "unit": "h"},
      {"measurement": "inhibition", "setting": "[5]", "value": 103, "unit": "%"},
      {"measurement": "Activity", "setting": "SK-HEP1 [6]", "value": "Non-Toxic"},
      {"measurement": "Vd", "setting": "[7]", "value": 3.32, "unit": "L/kg"},
      {"measurement": "Cmax", "setting": "[8]", "value": 798, "unit": "ng/mL"},
      {"measurement": "AUC", "setting": "[9]", "value": 2050, "unit": "ng·h/mL"},
      {"measurement": "inhibition", "setting": "[10]", "value": "Dose-dependent effect"},
      {"measurement": "Activity", "setting": "SK-HEP1 [11]", "value": 55, "unit": "mg"},
      {"measurement": "metabolised at 1 h", "setting": "[12]", "value": 100, "unit": "%"},
      {"measurement": "selectivity ratio", "setting": "[13]", "value": "> 40"},
      {"measurement": "Activity", "setting": "[14]", "value": "Non-Toxic"},
      {"measurement": "IC50", "setting": "[15]", "value": "> 40000", "unit": "nM"},
      {"measurement": "Activity", "setting": "[16]", "value": "Non-Toxic"},
      {"measurement": "metabolised at 1 h", "setting": "[17]", "value": 100, "unit": "%"},
      {"measurement": "Stability", "setting": "[18]", "value": "Stable"},
      {"measurement": "LC50", "setting": "[19]", "value": ">= 25 uM"},
      {"measurement": "clearance", "setting": "[20]", "value": 28.4, "unit": "mL/min/kg"},
      {"measurement": "IC50", "setting": "[21]", "value": 40, "unit": "nM"},
      {"measurement": "Ratio", "setting": "[22]", "value": ">= 10"},
      {"measurement": "inhibition", "setting": "[23]", "value": 98, "unit": "%"},
      {"measurement": "Activity", "setting": "SK-HEP1 [24]", "value": "Active"},
      {"measurement": "Activity", "setting": "SK-HEP1 [25]", "value": 59, "unit": "mg"}
    ]}
  ]
}
